{"data": "Published values of several laboratories", "target": "Mitogen-activated protein kinase kinase kinase 2 (MAP3K2, Homo sapiens, UniProt Q9Y2U5)", "One construct used (Q9Y2U5 1-619)": "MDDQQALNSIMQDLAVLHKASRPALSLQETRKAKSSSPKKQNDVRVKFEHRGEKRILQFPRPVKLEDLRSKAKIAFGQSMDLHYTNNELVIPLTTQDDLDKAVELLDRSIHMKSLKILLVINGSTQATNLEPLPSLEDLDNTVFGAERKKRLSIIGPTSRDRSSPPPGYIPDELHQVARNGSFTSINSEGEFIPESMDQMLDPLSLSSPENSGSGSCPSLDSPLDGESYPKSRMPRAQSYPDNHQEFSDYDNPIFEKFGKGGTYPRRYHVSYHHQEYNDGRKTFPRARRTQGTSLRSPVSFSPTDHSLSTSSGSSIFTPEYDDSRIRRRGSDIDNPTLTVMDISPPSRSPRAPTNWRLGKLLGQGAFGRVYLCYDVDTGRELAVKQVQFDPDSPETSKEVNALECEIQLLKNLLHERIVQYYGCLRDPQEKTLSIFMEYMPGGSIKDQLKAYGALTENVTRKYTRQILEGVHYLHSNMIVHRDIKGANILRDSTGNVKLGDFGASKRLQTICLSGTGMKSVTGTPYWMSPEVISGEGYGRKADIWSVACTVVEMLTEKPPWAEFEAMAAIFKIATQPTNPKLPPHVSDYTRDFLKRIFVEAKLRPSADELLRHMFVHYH", "note": "Compare with care: the assays were run in different laboratories."}
{"SMILES": "CC(C)(O)[C@H]1CC[C@H](Nc2ccc3ncc(-c4cccc(C(F)(F)F)c4)n3n2)CC1", "test": "enzyme activity, inhibitor", "conditions": "1 µM", "quantity": "remaining activity", "result": "95.8%"}
{"SMILES": "O=C1NC(=O)c2cc(Nc3ccc(F)cc3)c(Nc3ccc(F)cc3)cc21", "test": "cell-free assay", "conditions": "0.5 µM", "quantity": "remaining signal", "result": "94.8%"}
{"SMILES": "O=C(Nc1cnn(-c2csc(C(=O)NC3COC3)c2)c1)Nc1ccccc1Cl", "test": "enzyme activity, inhibitor", "conditions": "5 µM", "quantity": "remaining activity", "result": "110%"}
{"SMILES": "CC(C)(C)c1nc2c(s1)c1nc(N)ncc1c1ccc(NS(=O)(=O)c3c(F)cccc3F)c(F)c12", "test": "enzyme activity, inhibitor, radiometric", "conditions": "1 µM", "quantity": "remaining activity", "result": "83%"}
{"SMILES": "CN(C)C(=O)Cn1cc(-c2nc([C@@](C)(c3ccc(-c4cnc(N)nc4)cc3)C3CC3)no2)cn1", "test": "cell-free assay, competition with immobilised ligand", "conditions": "1 µM", "quantity": "remaining binding", "result": "94%"}
{"SMILES": "CN1CC(Oc2cnc(C#N)cc2-c2ccn3nc(NC(=O)C4CC4)cc3c2)C1", "test": "enzyme activity, inhibitor", "conditions": "1 µM", "quantity": "inhibition", "result": "0%"}
{"SMILES": "CCN(CC)CCNC(=O)c1c(C)[nH]c(/C=C2\\C(=O)Nc3ccc(F)cc32)c1C", "test": "cell-free assay", "conditions": "0.5 µM", "quantity": "remaining signal", "result": "51.9%"}
{"SMILES": "O=c1nc(-c2ccccn2)sc2ccccc12", "test": "binding, competition with immobilised ligand", "conditions": "1 µM", "quantity": "remaining binding", "result": "92%"}
{"SMILES": "Cc1sc(C(=O)NC2COC2)cc1-n1cc(NC(=O)Nc2c(F)cccc2Cl)cn1", "test": "enzyme activity, inhibitor", "conditions": "10 µM", "quantity": "remaining activity", "result": "88.1%"}
{"SMILES": "O=C(NCc1ncc(C(F)(F)F)cc1Cl)c1ccc2c(c1)C1(CCS(=O)(=O)CC1)[C@H](C1CC1)N2S(=O)(=O)c1ccc(F)cc1", "test": "cell-free assay, competition with immobilised ligand", "conditions": "1 µM", "quantity": "remaining binding", "result": "66%"}
{"SMILES": "CCN1CCN(Cc2ccc(NC(=O)c3ccc(C)c(Oc4ccnc5[nH]ccc45)c3)cc2C(F)(F)F)CC1", "test": "target engagement in cells, inhibitor, chemoproteomics", "system": "Huh-7", "conditions": "1 µM", "quantity": "inhibition", "result": "-39%"}
{"SMILES": "Cc1cc(C)c(-n2ccn3nc(-c4cccnc4)cc23)cc1NC(=O)c1cc(C#N)cc(S(F)(F)(F)(F)F)c1", "test": "cell-free assay, competition with immobilised ligand", "conditions": "0.1 µM", "quantity": "remaining binding", "result": "86.4%"}
{"SMILES": "Cc1ccc(C(=O)Nc2ccc(CN3CCN(C)CC3)c(C(F)(F)F)c2)cc1C#Cc1cnc2cccnn12", "test": "enzyme activity, inhibitor", "conditions": "23.5 nM", "quantity": "remaining activity", "result": "55%"}
{"SMILES": "Cc1cc(NC(=O)c2cccc3cc(-c4cccc5[nH]nc(N)c45)ccc23)ccc1F", "test": "enzyme activity, inhibitor", "conditions": "0.1 µM", "quantity": "activity vs control", "result": "100%"}
